How the values were obtained:
HCT-116 = experiment: Cytotoxicity against human HCT-116 cells assessed as inhibition of cell growth measured after 72 hrs by CellTiter-Glo reagent based luminescence assay; format: functional; settings: HCT-116, 72 h
Method in brief: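 Cells (HCT-116 in McCoy's 5A; U87-MG in DMEM 4.5 g/L glucose; all with 10% serum, 1% glutamine, 37 °C, 5% CO2) seeded at 3 × 10³/well, treated after 24 h with 10 final concentrations by serial dilution; vehicle controls. After 72 h, CellTiter-Glo luminescence; IC50 from four- or five-parameter logistic fit, triplicate, mean of three experiments.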

[1] = Inhibition of porcine brain tubulin polymerization incubated for 30 mins followed by cooling on ice for 10 mins and measured by UV spectrometer assay; format: tissue-based, Sus scrofa
Method in brief: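 Porcine brain tubulin (Shelanski isolation) in 0.1 M MES, 1.5 mM GTP, 1 mM EGTA, 1 mM β-ME, 1 mM MgCl2, pH 6.7, diluted to 1.5 mg/mL; ligand or DMSO 30 min at 20 °C, 10 min on ice. Assembly by 450 nm turbidity on 4→37 °C shift, plateau minus baseline vs no-ligand control (100%); IC50 from mono-exponential fit of ligand:tubulin ratio, three independent experiments.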

[2] = Drug metabolism in rat liver microsomes assessed as O-demethylated metabolite formation measured after 96 hrs by ESI-HRMS assay; format: ADME, Microsome
Method in brief: (§1)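 Rat or human liver microsomes at 1 mg/mL final protein in 10 mM buffer, pH 7.4, prewarmed to 37 °C with an NADPH-generating system (0.6 mM NADP, 6.4 mM glucose-6-phosphate, 2 U/mL G6P dehydrogenase). Substrate 100 μM final; shaken at 37 °C. Triplicate aliquots taken at 0–96 h (up to 144 h), ethyl acetate quench with internal standard, then HPLC-MS/MS (positive ESI, m/z 150–450, CID).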

[3] = Drug metabolism in rat liver microsomes assessed as hydroxylated metabolite formation measured after 96 hrs by ESI-HRMS assay; format: ADME, Microsome
Method in brief: (§2)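 Compound at 100 μM final incubated at 37 °C with rat or human liver microsomes (1 mg/mL protein, 10 mM buffer pH 7.4) plus NADPH-generating system (0.6 mM NADPNa4, 6.4 mM glucose-6-phosphate, 2 U/mL G6PDH). After 96 h, ethyl acetate extraction and HPLC-MS/MS (positive ESI, m/z 150–450, collision-induced dissociation) to identify metabolites.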

[4] = Drug metabolism in human liver microsomes assessed as O-demethylated metabolite formation measured after 96 hrs by ESI-HRMS assay; format: ADME, Microsome; method in brief: as §1
[5] = Metabolic stability in rat liver microsomes assessed as half life measured after 96 hrs by HPLC-MS/MS analysis; format: ADME, Microsome
Method in brief: (§3)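 Compound (100 μM final) incubated at 37 °C with rat or human liver microsomes (1 mg/mL protein, pH 7.4) and NADPH-generating system; triplicate aliquots at 0–144 h quenched with isoCA-4 internal standard and ethyl acetate, quantified by HPLC-MS/MS against calibration curves.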

[6] = Metabolic stability in human liver microsomes assessed as half life measured after 96 hrs by HPLC-MS/MS analysis; format: ADME, Microsome; method in brief: as §3
[7] = Drug metabolism in human liver microsomes assessed as hydroxylated metabolite formation measured after 96 hrs by ESI-HRMS assay; format: ADME, Microsome; method in brief: as §2

Row | SMILES | IC50 (HCT-116) [nM] | also measured
1 | COCc1cc2cc(N(C)c3cc(C)nc4ccccc34)ccc2n1C | 10.2 | –
2 | C=C(c1ccc2c(c1)cc(CO)n2C)c1cc(C)nc2ccccc12 | 1.25 | –
3 | C=C(c1ccc2c(c1)cc1n2CC=CC1)c1cc(C)nc2ccccc12 | 25.7 | –
4 | C=C(c1cc(OC)c(OC)c(OC)c1)c1ccc2c(c1)cc1n2CCOC1 | 23.5 | –
5 | C=C(c1cc(OC)c(OC)c(OC)c1)c1ccc2c(c1)cc(CO)n2CC | 0.52 | IC50 [1]: 2900 nM; Drug metabolism [2]: Metabolite_Detected; Drug metabolism [3]: Metabolite_Detected; Drug metabolism [4]: Metabolite_Detected; half-life [5]: 2.92 days; half-life [6]: 3.71 days; Drug metabolism [7]: Metabolite_Detected
6 | C=C(c1cc(OC)c(OC)c(OC)c1)c1ccc2c(c1)cc(COC)n2C | 72.4 | –
7 | CCn1c(CO)cc2cc(N(C)c3cc(C)nc4ccccc34)ccc21 | 21.6 | –

From ChEMBL document CHEMBL5055628, “Anticancer properties of indole derivatives as IsoCombretastatin A-4 analogues” (Eur J Med Chem, 2021)
